Assay results collected from several papers.
Lines come from different studies, so protocols differ.
Observed: metabolic stability
Species: human

COc1ccc2c(c1)[C@]13CCCC[C@@H]1[C@H](C2)N(C)CC3 — hepatocyte CLint (hepatocytes; 0.5 µM, pH 7.4): 19 µL/min/10⁶ cells
CN1C(=O)Cc2ccc(F)c(CCNCC[C@H]3CN(c4ccc5c(n4)NC(=O)CO5)C(=O)O3)c21 — hepatocyte CLint (hepatocytes; 0.5 µM): < 8.2 µL/min/10⁶ cells
CC(C)C[C@H](NC(=O)[C@@H]1COCCCCCCC(=O)NCC(=O)N2CCC[C@H]2C(=O)N1)C(=O)[C@@]1(C)CO1 — scaled CLint (liver microsomes; 2 µM, 1 h): 51.7 mL/min/kg
Cn1c(=O)ccc2ccc(F)c(CCNC[C@H]3CN(c4cnc5c(n4)NC(=O)CO5)C(=O)O3)c21 — hepatocyte CLint (hepatocytes; 0.5 µM): 2 µL/min/10⁶ cells
O=C(O[C@H]1CCC[C@@]2(C1)OOC1(O2)C2CC3CC(C2)CC1C3)N1CCCCC1 (stereo partly shown) — microsomal CLint (liver microsomes): < 11.6 µL/min/mg
Cc1ncc2n1-c1ccc(Cl)cc1C(c1ccccc1F)=NC2 — hepatocyte CLint (hepatocytes; 0.5 µM, pH 7.4): 57.7 µL/min/10⁶ cells
CONC(=O)[C@H]1[C@@H](O)[C@@]2(O)c3c(OC)cc(OC)cc3O[C@@]2(c2ccc(OC)cc2)[C@@H]1c1ccccc1 — microsomal CLint (liver microsomes): 11.6 µL/min/mg
C[C@]12CC[C@H]3[C@@H](CCC4=CC(=O)CC[C@@]43C)[C@@H]1CC[C@@H]2O — hepatocyte CLint (hepatocytes; 1 µM): 110 µL/min/10⁶ cells
CNC(C)Cc1ccc2nsnc2c1 (stereo not shown) — scaled CLint (liver microsomes; 0.5 µM): 11.2 mL/min/kg
COCC1=N[C@@]2(O)[C@H](C(=O)N(C)OC)[C@@H](c3ccccc3)[C@]3(c4ccc(OC)cc4)Oc4cc(OC)cc(OC)c4[C@]23N1 — microsomal CLint (liver microsomes; 1 µM, pH 7.4): 55.8 µL/min/mg
